Results as given in ChEMBL document CHEMBL1275390, “Synthesis and discovery of water-soluble microtubule targeting agents that bind to the colchicine site on tubulin and circumvent Pgp mediated resistance” (J Med Chem, 2010).
Activity calls are given as the source filed them. No cut-off for these calls is given here.

How the values were obtained:
SK-OV-3 [1] = assay: Antiproliferative activity against human SKOV3 cells by sulforhodamine B assay; type: functional, cell-based
Outline: (§1)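 Antiproliferative read-out by sulforhodamine B assay. HeLa and SK-OV-3 cells were from ATCC; SK-OV-3 MDR-1-6/6 is the Pgp-overexpressing, MDR-1-transduced isogenic partner of the parental line. Each IC50 is the mean of at least 3 independent experiments, with triplicate points in each.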

SK-OV-3 [2] = assay: Antiproliferative activity against human SKOV3 cells expressing MDR1-6/6 by sulforhodamine B assay; type: functional, cell-based; outline: as §1
SK-OV-3 [3] = assay: Relative resistance, ratio of IC50 for human SKOV3 cells expressing MDR1-6/6 to IC50 for human SKOV3 cells; type: functional
Outline: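 Relative resistance (Rr) is the SRB-derived IC50 in Pgp-overexpressing, MDR-1-transduced SK-OV-3 MDR-1-6/6 cells divided by the IC50 in parental SK-OV-3 cells.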

HeLa [4] = assay: Antiproliferative activity against human HeLa cells expressing tubulin 3beta by sulforhodamine B assay; type: functional, cell-based
HeLa [5] = assay: Relative resistance, ratio of IC50 for human HeLa cells expressing tubulin 3beta to IC50 for human HeLa cells; type: functional
CCRF-CEM = assay: Growth inhibition of human CCRF-CEM cells by sulforhodamine B assay; type: functional
HL-60(TB) = assay: Growth inhibition of human HL-60(TB) cells by sulforhodamine B assay; type: functional
K562 = assay: Growth inhibition of human K562 cells by sulforhodamine B assay; type: functional
MOLT-4 = assay: Growth inhibition of human MOLT4 cells by sulforhodamine B assay; type: functional
SR = assay: Growth inhibition of human SR cells by sulforhodamine B assay; type: functional
A549 = assay: Growth inhibition of human A549 cells by sulforhodamine B assay; type: functional
EKVX = assay: Growth inhibition of human EKVX cells by sulforhodamine B assay; type: functional
HOP-62 = assay: Growth inhibition of human HOP62 cells by sulforhodamine B assay; type: functional
HOP-92 = assay: Growth inhibition of human HOP92 cells by sulforhodamine B assay; type: functional
NCI-H226 = assay: Growth inhibition of human NCI-H226 cells by sulforhodamine B assay; type: functional
NCI-H23 = assay: Growth inhibition of human NCI-H23 cells by sulforhodamine B assay; type: functional
NCI-H322M = assay: Growth inhibition of human NCI-H322M cells by sulforhodamine B assay; type: functional
NCI-H460 = assay: Growth inhibition of human NCI-H460 cells by sulforhodamine B assay; type: functional
NCI-H522 = assay: Growth inhibition of human NCI-H522 cells by sulforhodamine B assay; type: functional
COLO 205 = assay: Growth inhibition of human COLO205 cells by sulforhodamine B assay; type: functional
HCC 2998 = assay: Growth inhibition of human HCC2998 cells by sulforhodamine B assay; type: functional
HCT-15 = assay: Growth inhibition of human HCT15 cells by sulforhodamine B assay; type: functional
HT-29 = assay: Growth inhibition of human HT-29 cells by sulforhodamine B assay; type: functional
KM12 = assay: Growth inhibition of human KM12 cells by sulforhodamine B assay; type: functional
SW-620 = assay: Growth inhibition of human SW620 cells by sulforhodamine B assay; type: functional
SF-268 = assay: Growth inhibition of human SF268 cells by sulforhodamine B assay; type: functional
SF-295 = assay: Growth inhibition of human SF295 cells by sulforhodamine B assay; type: functional
SF-539 = assay: Growth inhibition of human SF539 cells by sulforhodamine B assay; type: functional
SNB-19 = assay: Growth inhibition of human SNB19 cells by sulforhodamine B assay; type: functional
SNB-75 = assay: Growth inhibition of human SNB75 cells by sulforhodamine B assay; type: functional
U-251 = assay: Growth inhibition of human U251 cells by sulforhodamine B assay; type: functional
LOX IMVI = assay: Growth inhibition of human LOXIMVI cells by sulforhodamine B assay; type: functional
M14 = assay: Growth inhibition of human M14 cells by sulforhodamine B assay; type: functional
MDA-MB-435 [6] = assay: Growth inhibition of human MDA-MB-435 cells by sulforhodamine B assay; type: functional
SK-MEL-2 = assay: Growth inhibition of human SK-MEL-2 cells by sulforhodamine B assay; type: functional
SK-MEL-28 = assay: Growth inhibition of human SK-MEL-28 cells by sulforhodamine B assay; type: functional
SK-MEL-5 = assay: Growth inhibition of human SK-MEL-5 cells by sulforhodamine B assay; type: functional
UACC-62 = assay: Growth inhibition of human UACC62 cells by sulforhodamine B assay; type: functional
IGROV-1 = assay: Growth inhibition of human IGROV1 cells by sulforhodamine B assay; type: functional
OVCAR-3 = assay: Growth inhibition of human OVCAR-3 cells by sulforhodamine B assay; type: functional
OVCAR-4 = assay: Growth inhibition of human OVCAR4 cells by sulforhodamine B assay; type: functional
OVCAR-5 = assay: Growth inhibition of human OVCAR5 cells by sulforhodamine B assay; type: functional
OVCAR-8 = assay: Growth inhibition of human OVCAR8 cells by sulforhodamine B assay; type: functional
NCI/ADR-RES = assay: Growth inhibition of human NCI/ADR-RES cells by sulforhodamine B assay; type: functional
SK-OV-3 [7] = assay: Growth inhibition of human SKOV3 cells by sulforhodamine B assay; type: functional
786-0 = assay: Growth inhibition of human 786-0 cells by sulforhodamine B assay; type: functional
A498 = assay: Growth inhibition of human A498 cells by sulforhodamine B assay; type: functional
ACHN = assay: Growth inhibition of human ACHN cells by sulforhodamine B assay; type: functional
RXF 393 = assay: Growth inhibition of human RXF393 cells by sulforhodamine B assay; type: functional
SN12C = assay: Growth inhibition of human SN12C cells by sulforhodamine B assay; type: functional
TK-10 = assay: Growth inhibition of human TK10 cells by sulforhodamine B assay; type: functional
UO-31 = assay: Growth inhibition of human UO31 cells by sulforhodamine B assay; type: functional
PC-3 = assay: Growth inhibition of human PC3 cells by sulforhodamine B assay; type: functional
DU-145 = assay: Growth inhibition of human DU145 cells by sulforhodamine B assay; type: functional
MCF7 = assay: Growth inhibition of human MCF7 cells by sulforhodamine B assay; type: functional
MDA-MB-231 = assay: Growth inhibition of human MDA-MB-231 cells by sulforhodamine B assay; type: functional
[8] = Growth inhibition of human Hs 578T cells by sulforhodamine B assay; type: functional
MDA-MB-468 = assay: Growth inhibition of human MDA-MB-468 cells by sulforhodamine B assay; type: functional
MDA-MB-435 [9] = assay: Cell cycle arrest in human MDA-MB-435 cells assessed as formation of aberrant mitotic spindles at 850 nM after 24 hrs using propidium iodide staining by flow cytometry; type: functional, cell-based
MDA-MB-435 [10] = assay: Cell cycle arrest in human MDA-MB-435 cells assessed as mitotic accumulation at 850 nM after 24 hrs using propidium iodide staining by flow cytometry; type: functional, cell-based
Outline: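 Cells were then harvested, stained with Krishan's reagent (propidium iodide) and analysed by flow cytometry. Data are plotted as propidium iodide intensity versus number of events.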

HeLa [11] = assay: Antiproliferative activity against human HeLa cells by sulforhodamine B assay; type: functional, cell-based; outline: as §1
Bos taurus = species on record: Bos taurus; assay: Displacement of [3H]colchicine from bovine brain tubulin at 5 uM after 10 mins
MDA-MB-435 [12] = assay: Antiproliferative activity against human MDA-MB-435 cells by sulforhodamine B assay; type: functional, cell-based
Outline: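 SRB assay against cancer cells obtained from ATCC (MDA-MB-435, HeLa). IC50 is the concentration giving 50% inhibition of proliferation, taken as the mean of at least 3 independent experiments, each run in triplicate points.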

COc1cc2c(cc1O)CC[C@@H]1[C@@H]2CC[C@]2(C)[C@@H](O)CC[C@@H]12 [2-METHOXYESTRADIOL]
IC50 (SK-OV-3 [1]): 867 nM | IC50 (SK-OV-3 [2]): 2270 nM | Ratio (SK-OV-3 [3]): 2.6 | IC50 (HeLa [4]): 586 nM | Ratio (HeLa [5]): 1

COc1ccc(N(C)c2nc(C)nc3[nH]ccc23)cc1
GI50 (CCRF-CEM): 315 nM | GI50 (HL-60(TB)): 190 nM | GI50 (K562): 179 nM | GI50 (MOLT-4): 503 nM | GI50 (SR): 87.6 nM | GI50 (A549): 723 nM | GI50 (EKVX): 875 nM | GI50 (HOP-62): 291 nM | GI50 (HOP-92): 4800 nM | GI50 (NCI-H226): 623 nM | GI50 (NCI-H23): 438 nM | GI50 (NCI-H322M): 428 nM | GI50 (NCI-H460): 351 nM | GI50 (NCI-H522): 40.2 nM | GI50 (COLO 205): 243 nM | GI50 (HCC 2998): 271 nM | GI50 (HCT-15): 275 nM | GI50 (HT-29): 279 nM | GI50 (KM12): 181 nM | GI50 (SW-620): 246 nM | GI50 (SF-268): 449 nM | GI50 (SF-295): 269 nM | GI50 (SF-539): 288 nM | GI50 (SNB-19): 612 nM | GI50 (SNB-75): 185 nM | GI50 (U-251): 440 nM | GI50 (LOX IMVI): 407 nM | GI50 (M14): 218 nM | GI50 (MDA-MB-435 [6]): 44.2 nM | GI50 (SK-MEL-2): 251 nM | GI50 (SK-MEL-28): 603 nM | GI50 (SK-MEL-5): 177 nM | GI50 (UACC-62): 625 nM | GI50 (IGROV-1): 340 nM | GI50 (OVCAR-3): 192 nM | GI50 (OVCAR-4): 7730 nM | GI50 (OVCAR-5): 1670 nM | GI50 (OVCAR-8): 639 nM | GI50 (NCI/ADR-RES): 164 nM | GI50 (SK-OV-3 [7]): 248 nM | GI50 (786-0): 433 nM | GI50 (A498): 198 nM | GI50 (ACHN): 556 nM | GI50 (RXF 393): 226 nM | GI50 (SN12C): 854 nM | GI50 (TK-10): 390 nM | GI50 (UO-31): 307 nM | GI50 (PC-3): 509 nM | GI50 (DU-145): 269 nM | GI50 (MCF7): 314 nM | GI50 (MDA-MB-231): 1260 nM | GI50 [8]: 249 nM | GI50 (MDA-MB-468): 208 nM | Activity (MDA-MB-435 [9]): Active | Activity (MDA-MB-435 [10]): Active | IC50 (SK-OV-3 [1]): 278 nM | IC50 (SK-OV-3 [2]): 435 nM | IC50 (HeLa [11]): 270 nM | IC50 (HeLa [4]): 186 nM | inhibition (Bos taurus): 70%

COc1ccc(Nc2nc(C)nc3c2CC(C)C3)cc1 (racemic)
IC50 (MDA-MB-435 [12]): > 10000 nM

COc1ccc(Nc2[nH]c(C)nc3nccc2-3)cc1
IC50 (MDA-MB-435 [12]): > 10000 nM

COc1ccc(/C=C\c2cc(OC)c(OC)c(OC)c2)cc1OP(=O)(O)O [FOSBRETABULIN]
IC50 (SK-OV-3 [1]): 4.5 nM | IC50 (SK-OV-3 [2]): 6.6 nM | Ratio (SK-OV-3 [3]): 1.5 | IC50 (HeLa [11]): 4.7 nM | IC50 (HeLa [4]): 5.7 nM | Ratio (HeLa [5]): 1.2
